For 20 compounds, IC50, EC50 and inhibition results are on record in ChEMBL document CHEMBL1782007, “Cytotoxic and NF-κB inhibitory constituents of the stems of Cratoxylum cochinchinense and their semisynthetic analogues” (J Nat Prod, 2011).

One test has as its target Transcription factor p65 (Homo sapiens, UniProt Q04206). Put plainly: Inhibition of NFkappa p65 in nuclear extract of human HeLa cells assessed as blockade of NFkappa p65 binding to biotinylated-consesus sequence by ELISA. Type of test: cell-free. (In general: ELISA stands for enzyme-linked immunosorbent assay.)
Test [1] relates to HT-29. Put plainly: Effect on mitochondrial membrane potential in human HT-29 cells after 2 hrs using JC-1 staining by fluorescence assay. As to conditions: HT-29, 2 h. Type of test: functional, cell-based.
Test [2] has as its system HT-29. In words: Cytotoxicity against human HT-29 cells after 3 days by sulforhodamine B assay. Type of test: functional. Conditions: HT-29, 72 h, read-out: ED50 (the source's name). In short, it runs like this: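 Trypsinized HT-29 cells seeded in 96-well plates and exposed to serial DMSO dilutions, with a DMSO negative control and a paclitaxel positive control. Incubated 3 days at 37 °C, 5% CO2, then fixed, stained with sulforhodamine B, lysed in tris base and read at 515 nm. ED50 from nonlinear regression. Run in triplicate, two independent experiments.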
On the technique in general: In SRB staining, fixed cells bind dye roughly in proportion to their protein.

The test system of a further test is MDA-MB-435. Put plainly: Antitumor activity against human MDA-MB-435 cells at 20 mg/kg, ip by in-vivo hallow fiber model. Type of test: functional, organism-based. Also on record: dose 20 mg/kg.
The subject of a further test is MCF7. Put plainly: Antitumor activity against human MCF7 cells at 20 mg/kg, ip by in-vivo hallow fiber model. Also on record: dose 20 mg/kg. Type of test: functional, organism-based.
The test system of test [3] is HT-29. In words: Antitumor activity against human HT-29 cells at 20 mg/kg, ip by in-vivo hallow fiber model. Type of test: functional, organism-based. Also on record: dose 20 mg/kg.

Activity calls are given as the source filed them. The calls are words filed in the database; no cut-off is given here.

Broadly, the IC50 is the midpoint of a concentration-inhibition curve.

Chain of Transcription factor p65 (Q04206 whole entry): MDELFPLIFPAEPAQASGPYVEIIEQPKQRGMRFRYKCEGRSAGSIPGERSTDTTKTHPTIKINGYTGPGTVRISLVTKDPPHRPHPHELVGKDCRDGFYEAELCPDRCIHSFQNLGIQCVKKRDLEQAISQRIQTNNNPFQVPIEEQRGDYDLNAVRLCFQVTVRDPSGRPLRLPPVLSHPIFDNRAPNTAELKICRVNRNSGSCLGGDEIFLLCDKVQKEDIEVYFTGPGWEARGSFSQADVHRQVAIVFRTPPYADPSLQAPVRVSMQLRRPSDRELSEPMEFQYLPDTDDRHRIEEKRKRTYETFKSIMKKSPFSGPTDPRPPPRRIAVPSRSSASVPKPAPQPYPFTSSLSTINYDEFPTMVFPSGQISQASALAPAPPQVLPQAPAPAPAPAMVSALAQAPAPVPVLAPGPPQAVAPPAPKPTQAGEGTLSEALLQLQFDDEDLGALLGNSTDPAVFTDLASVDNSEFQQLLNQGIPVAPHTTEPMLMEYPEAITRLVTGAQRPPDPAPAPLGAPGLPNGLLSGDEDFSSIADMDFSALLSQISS

Turning to `CC(C)=CCC/C(C)=C/Cc1c(O)c(CC=C(C)C)c(O)c2c(=O)c3cc(OC(=O)c4ccccc4)ccc3oc12`, the IC50 at Transcription factor p65 and in the test with HT-29 [1] was more than 10 µM each time.

Regarding `COc1c(O)cc2oc3cc(OC(C)=O)c(CC=C(C)C)c(O)c3c(=O)c2c1CC=C(C)C`, the EC50 with HT-29 [2] stood at 8.8 µM. Moreover, the IC50 on Transcription factor p65 is more than 10 µM.

`CC(=O)Oc1ccc2oc3c(C/C=C(\C)CCC=C(C)C)c(OC(C)=O)c(CC=C(C)C)c(O)c3c(=O)c2c1`: the EC50 in the test on HT-29 [2] was more than 10 µM. For the same compound, the 50% inhibitory concentration (IC50) at Transcription factor p65 was more than 10 µM.

As to `COc1ccc2oc3c(C/C=C(\C)CCC=C(C)C)c(O)c(CC=C(C)C)c(O)c3c(=O)c2c1`, the IC50 on Transcription factor p65 and in the test on HT-29 [1] was more than 10 µM each time.

Turning to `COc1c(O)cc2oc3cc4c(c(O)c3c(=O)c2c1CCC(C)(C)OC=O)CCC(C)(C)O4`, the EC50 in the test on HT-29 [2] stood at 4.4 µM. In addition, the IC50 in the test on HT-29 [1] was more than 10 µM.

On to `CC(C)=CCc1c(O)cc2oc3cc(O)c(O)c(CC=C(C)C)c3c(=O)c2c1O`, for which, in the test with HT-29 [2], the EC50 was found to be 4 µM. Besides, in the test with HT-29 [1], the IC50 is more than 10 µM.

In the case of `COc1cc2oc3c(C)c(OC)c(CC=C(C)C)c(O)c3c(=O)c2c(CC=C(C)C)c1OC`, the EC50 with HT-29 [2] is more than 10 µM. Also, the 50% inhibitory concentration (IC50) on Transcription factor p65 is more than 10 µM; with HT-29 [1], 1.4 µM.

For `COc1c(O)cc2oc3cc(O)c(CC=C(C)C)c(O)c3c(=O)c2c1CC=C(C)C` [MANGOSTIN], the EC50 in the test with HT-29 [2] came to 4.1 µM. For the same compound, the IC50 is more than 10 µM on Transcription factor p65 and 0.2 µM in the test on HT-29 [1].

As to `COc1cc2oc3cc(OC)c(OC)c(CC=C(C)C)c3c(=O)c2c(O)c1CC=C(C)C`, the EC50 with HT-29 [2] is more than 10 µM. Besides, the IC50 on Transcription factor p65 is more than 10 µM; in the test with HT-29 [1], 0.9 µM.

With `CC(C)=CCC/C(C)=C/Cc1c(O)c(CC=C(C)C)c(O)c2c(=O)c3cc(O)ccc3oc12` [COCHINCHINONE A], the EC50 in the test with HT-29 [2] was more than 10 µM. The IC50 at Transcription factor p65 and with HT-29 [1] was more than 10 µM in each case.

For the compound `COc1c(OC(=O)c2ccccc2)cc2oc3cc(O)c(CC=C(C)C)c(O)c3c(=O)c2c1CC=C(C)C`, the EC50 with HT-29 [2] worked out at 1.9 µM. Moreover, the IC50 on Transcription factor p65 and in the test on HT-29 [1] was more than 10 µM throughout.

On to `COc1ccc2oc3c(C/C=C(\C)CCC=C(C)C)c(OC)c(CC=C(C)C)c(O)c3c(=O)c2c1`, for which the EC50 in the test on HT-29 [2] is more than 10 µM. Moreover, the IC50 at Transcription factor p65 was more than 10 µM.

For `COc1c(OC(C)=O)cc2oc3cc(OC(C)=O)c(CC=C(C)C)c(O)c3c(=O)c2c1CC=C(C)C`, the inhibition entry in the test on MDA-MB-435, with MCF7 and in the test on HT-29 [3] was “inactive” throughout. Moreover, the EC50 with HT-29 [2] was found to be 1 µM. For the same compound, the figures for the concentration for half-maximal inhibition (IC50) on Transcription factor p65 and in the test on HT-29 [1] were more than 10 µM and 1.8 µM, respectively.

For the compound `COc1c(O)cc2oc3cc(O)c4c(c3c(=O)c2c1CCC(C)(C)O)OC(C)(C)CC4`, the EC50 with HT-29 [2] was more than 10 µM. Further, in the test on HT-29 [1], the IC50 was more than 10 µM.

Turning to `CC(C)=CCc1c(O)c(CC=C(C)C)c2oc3ccc(O)cc3c(=O)c2c1O`, the EC50 with HT-29 [2] was more than 10 µM. In addition, the half-inhibitory concentration (IC50) on Transcription factor p65 is 2.9 µM.

For the compound `COc1c(O)cc2oc3cc4c(c(O)c3c(=O)c2c1CCC(C)(C)O)CCC(C)(C)O4`, the EC50 in the test on HT-29 [2] is 4.4 µM. The IC50 in the test on HT-29 [1] is more than 10 µM.

For `CC(=O)O[C@H]1C(=O)[C@@]2(C)[C@H]([C@H](OC(=O)c3ccccc3)[C@]3(O)C[C@H](OC(=O)[C@H](O)[C@@H](NC(=O)c4ccccc4)c4ccccc4)C(C)=C1C3(C)C)[C@]1(OC(C)=O)CO[C@@H]1C[C@@H]2O` [PACLITAXEL], the EC50 in the test on HT-29 [2] worked out at 0.0001 µM.

For the compound `CC(C)=CC[C@]12OC(C)(C)[C@H]3C[C@H](C=C4C(=O)c5c(O)cc(O)cc5O[C@@]431)C2=O` [COCHINCHINOXANTHONE], the EC50 in the test on HT-29 [2] came out at 5.8 µM. The IC50 was more than 10 µM at Transcription factor p65 and 3.3 µM in the test with HT-29 [1].

As to `COc1c(OC(C)=O)cc2oc3cc(OC(C)=O)c(CC=C(C)C)c(OC(C)=O)c3c(=O)c2c1CC=C(C)C`, the EC50 with HT-29 [2] came to 6 µM. Also, the IC50 at Transcription factor p65 was more than 10 µM.

`CC(C)=CCC/C(C)=C/Cc1c(O)c2c(c3c(=O)c4cc(O)ccc4oc13)OC(C)(C)[C@@H](O)C2` [COCHINENSOXANTHONE]: in the test on HT-29 [2], the EC50 was more than 10 µM.
